Screens from PubChem BioAssay.
Only some compounds are listed: those with a hit (about 1.7% of all), similar ones and a draw of the others.
GALR2 ag: activates the human galanin receptor 2. actives 0.48% (n = 140,000). activation, % (concentration not given with the values). GALR2-expressing cells, agonist activation read-out. AID 803; in the data active = activation above about 5%, passing the limit was not always enough;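 also: 0% = vehicle buffer wells and 100% = reference agonist at full effect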
GALR2 antag: blocks the human galanin receptor 2. actives 0.39% (n = 140,000). O43603. GALR2-expressing cells, antagonist mode. inhibition, % at 4 µM. AID 828; in the data active = inhibition above about 27%;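 also: cells stimulated with galanin 1-16 at roughly its EC80; 0% = agonist challenge control and 100% = basal control without agonist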
EphB4 ephrin blk: blocks human EphB4 binding to ephrin-B2 | P54760 | EphB4 LBD / TNYL-RAW-Alexa532 peptide, fluorescence polarization | inhibition, % at 7 µM | actives 0.15% (n = 97,000) | AID 720;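 active = inhibition above the screen-wide mean inhibition plus 3 SD, cut at about 15% in these data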;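 also: 0% = DMSO wells and 100% = excess unlabeled TNYL-RAW peptide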
Rev-RRE block: disrupts HIV-1 Rev binding to RRE RNA. Rev peptide-RRE RNA binding, FRET. inhibition, % at 8 µM. actives 0.79% (n = 97,000). AID 704;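 active = inhibition above the screen-wide mean plus 3 SD, cut at about 35% in these data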;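 also: 0% = median DMSO wells and 100% = median Neomycin B control wells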
Target sequence (P05866 whole entry, looked up): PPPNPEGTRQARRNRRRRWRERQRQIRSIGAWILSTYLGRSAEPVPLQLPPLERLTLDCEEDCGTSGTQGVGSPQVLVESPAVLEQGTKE
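Test system – labelled RRE RNA duplex and labelled Rev peptide · Reagent – labelled Rev peptide · Doses – one concentration, 8 µM nominal · Incubation – 5 + 15 min at 25 °C · Signal – FRET fluorescence readout · Read-out basis – % inhibition of FRET ratio versus controls · Control set – DMSO wells as 0% and neomycin B wells as 100% inhibition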
S1P2 agonist: S1P2 (human) receptor agonism | O95136 | activation, % at 4.5 µM | S1P2-expressing cell line, agonist reporter read-out | AID 729 | actives 0.46% (n = 97,000); in the data active = activation above about 16%;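 also: 0% = vehicle low control and 100% = maximal reference agonist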
Target sequence (O95136 whole entry, looked up): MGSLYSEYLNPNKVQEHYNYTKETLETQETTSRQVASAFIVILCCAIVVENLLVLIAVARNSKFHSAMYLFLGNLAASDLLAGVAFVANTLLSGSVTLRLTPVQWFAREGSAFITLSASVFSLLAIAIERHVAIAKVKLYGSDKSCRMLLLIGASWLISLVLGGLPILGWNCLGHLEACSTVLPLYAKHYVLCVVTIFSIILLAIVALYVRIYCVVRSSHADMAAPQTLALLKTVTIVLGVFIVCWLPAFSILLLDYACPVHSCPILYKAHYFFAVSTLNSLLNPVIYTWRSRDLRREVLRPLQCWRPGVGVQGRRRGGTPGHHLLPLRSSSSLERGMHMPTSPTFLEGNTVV
S1P2 antag: blocks the human S1P2 receptor | O95136 | inhibition, % at 5 µM | cell-based S1P2 antagonist assay, inhibition at 5 uM | actives 0.21% (n = 97,000); in the data active = inhibition above about 45%;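 also: CRE beta-lactamase reporter cells expressing human S1P2 stimulated with S1P; 0% = agonist at EC80 alone and 100% = agonist plus reference antagonist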
GALR2 ag confirm: confirmation of human galanin receptor 2 (GALR2) agonists | shares compounds with GALR2 ag | GALR2-expressing cells, agonist activation | actives 10% (n = 460) | activation, % at 5.6 µM; in the data active = activation above about 8.4%;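 also: 0% = buffer-only vehicle wells and 100% = full reference agonist response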
BLA act counter: counter-screen for GALR2 agonists: beta-lactamase reporter activators | CHO NFAT-bla reporter, beta-lactamase FRET activation | actives 10% (n = 460) | activation, % at 5.6 µM | shares compounds with GALR2 ag | AID 865;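 active = activation above the screen-wide mean activation plus 3 SD, cut at about 8% in these data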;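 also: 0% = DMSO with PBS wells and 100% = thapsigargin positive control wells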
* marks the source's active call; other numbers are inactive results.

Screening CC(=O)Nc1ccc(Nc2c3c4c(cccc4n(C)c2=O)C(=O)c2ccccc2-3)cc1 returned GALR2 ag 1 and GALR2 antag -5.
COC(=O)CSc1nc(C)cc(C(F)(F)F)c1C#N was read as GALR2 ag -1, GALR2 antag -3, EphB4 ephrin blk 15, Rev-RRE block 11, S1P2 agonist -1 and S1P2 antag -4.
For O=C(/C=C/c1ccco1)N1CCN(C/C=C/c2ccccc2)CC1 the results were GALR2 ag 0 and GALR2 antag -2.
Screening COc1ccc(Nc2sc(C(=O)c3ccc(Cl)cc3)c(N)c2C(=O)Nc2ccccc2OC)cc1 returned GALR2 ag 14*, GALR2 antag -7, EphB4 ephrin blk 2, Rev-RRE block 6, S1P2 agonist -2, S1P2 antag -13, GALR2 ag confirm -2 and BLA act counter -2.
`COc1ccc(-c2cnnn2-c2ccc(NC(=O)c3ccco3)cc2)cc1OC` gave GALR2 ag 20*, GALR2 antag 7, EphB4 ephrin blk -3, Rev-RRE block 6, S1P2 agonist 7, S1P2 antag -33, GALR2 ag confirm 0 and BLA act counter -1.
CCCCn1c(=NC(=O)c2cccnc2)c(C(=O)OCC)cc2c(=O)n3ccccc3nc21 was read as GALR2 ag 4, GALR2 antag -6, EphB4 ephrin blk 2, Rev-RRE block 10, S1P2 agonist 9 and S1P2 antag -12.
`COC(=O)C1=CN(C2CC2)C=C(C(=O)OC)C1c1ccccc1OC` gave GALR2 ag 11, GALR2 antag -3, EphB4 ephrin blk -7, Rev-RRE block 0, S1P2 agonist 13, S1P2 antag -28, GALR2 ag confirm 1 and BLA act counter 3.
Screening CC(C)(C)NC(=O)COC(=O)Cc1ccc(Cl)cc1 returned GALR2 ag 0, GALR2 antag -13, EphB4 ephrin blk 5, Rev-RRE block 9, S1P2 agonist -6 and S1P2 antag -17.
`COc1ccc(NS(=O)(=O)c2ccc(S(=O)(=O)N3CCCC3)cc2)cc1` gave GALR2 ag 15*, GALR2 antag -12, EphB4 ephrin blk 1, Rev-RRE block 5, S1P2 agonist -3, S1P2 antag -2, GALR2 ag confirm -1 and BLA act counter 0.
CCS(=O)(=O)N1CCN(c2cccc(C)c2C)CC1 was read as GALR2 ag 17*, GALR2 antag -5, EphB4 ephrin blk 3, Rev-RRE block 2, S1P2 agonist -6, S1P2 antag 8, GALR2 ag confirm -1 and BLA act counter -2.
`CCOc1cc(/C=N\NC(=O)Cn2nc([N+](=O)[O-])cc2C)ccc1OCc1cccc2ccccc12` gave GALR2 ag 35*, GALR2 antag -12, EphB4 ephrin blk -1, Rev-RRE block 3, S1P2 agonist -4, S1P2 antag -23, GALR2 ag confirm -1 and BLA act counter -3.
Screening N#Cc1c2n(c3c(=O)n(CC(=O)c4ccc([N+](=O)[O-])cc4)cnc13)CCCCC2 returned GALR2 ag -2 and GALR2 antag 10.
`CNS(=O)(=O)c1cc(OCC(N)=O)c(C)cc1Cl` gave GALR2 ag -2, GALR2 antag -8, EphB4 ephrin blk -3, Rev-RRE block 7, S1P2 agonist -4 and S1P2 antag 7.
Screening CC1(C)C=C(c2ccc(C=O)s2)CC(C)(C)N1C=O returned GALR2 ag 14*, GALR2 antag 3, GALR2 ag confirm -1 and BLA act counter 0.
Cc1ccc2nc(SCC(=O)N(CC(C)C)c3c(N)n(CC(C)C)c(=O)[nH]c3=O)[nH]c2c1 was read as GALR2 ag 40*, GALR2 antag -6, EphB4 ephrin blk 0, Rev-RRE block 3, S1P2 agonist 3, S1P2 antag -14, GALR2 ag confirm -1 and BLA act counter -2.
